Assay outcomes from PubChem.
This is a sample that favours compounds with a hit; in the whole collection about 2.6% have one here.
iPSC survival up: enhancers of human iPSC single-cell survival | survival enhancement, % at 20 µM | hiPSC single-cell survival, ATPlite luminescence; 100% = ROCK inhibitor wells, 0% = DMSO | actives 0.044% (n = 360,000); in the data active = survival enhancement above about 18%;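 also: cells exposed to compounds for 16 hours before the ATP read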
MC4R ag barr: agonists of human melanocortin 4 receptor (MC4R) beta-arrestin | P32245 | U2OS MC4R beta-arrestin complementation, luminescence; percent of melanotan II response, DMSO zero | activation, % at 8.9 µM | actives 0.98% (n = 360,000);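 active = activation above a per-plate cutoff, the mean activation of sample wells on that plate plus 3 SD, cut at about 8% in these data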
Target sequence (P32245 whole entry, looked up): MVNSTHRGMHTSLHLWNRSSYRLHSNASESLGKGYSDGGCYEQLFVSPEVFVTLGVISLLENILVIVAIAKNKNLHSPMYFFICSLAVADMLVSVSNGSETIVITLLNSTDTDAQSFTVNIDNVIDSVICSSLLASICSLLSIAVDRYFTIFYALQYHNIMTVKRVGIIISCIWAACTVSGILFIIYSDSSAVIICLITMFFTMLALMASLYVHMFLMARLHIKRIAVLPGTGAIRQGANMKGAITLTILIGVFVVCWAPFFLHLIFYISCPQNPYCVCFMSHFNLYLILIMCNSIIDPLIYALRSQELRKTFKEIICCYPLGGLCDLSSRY
Tb MetRS inh: Trypanosoma brucei MetRS inhibition. purified T. brucei MetRS, ATP depletion, Kinase-Glo luminescence. inhibition, % at 11.9 µM. actives 0.4% (n = 360,000). AID 624268;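 active = inhibition above a per-plate cutoff of the control wells' mean inhibition plus 3 SD, cut at about 5.5% in these data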
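Dosing: 11.9 µM compound single dose, 0.9% DMSO; Assay system: purified T. brucei MetRS enzyme; Measured by: Kinase-Glo luciferase luminescence reporting remaining unconsumed ATP; Schedule: 15 min plus 2 h at 25 °C.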
Exocytosis inh: lytic granule exocytosis inhibition; actives 0.66% (n = 360,000); TALL-104 LAMP-1 surface exposure, flow cytometry; cells stimulated with thapsigargin and PMA; inhibition, % at 10 µM;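 active = inhibition above about 55%, limit read from the data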
ABCB6 inh MLPCN: inhibitors of human ABC transporter ABCB6; Q9NP58; K562-ABCB6 porphyrin accumulation, flow cytometry, 1 h; hits give low values; fluorescence ratio to DMSO, % at 10 µM; actives 0.19% (n = 360,000); AID 602162;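 active = fluorescence ratio to DMSO below 75%, the collection mean minus 3 SD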;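 also: signal is porphyrin accumulated inside mitochondria; lower ratio means ABCB6 inhibition with less porphyrin fluorescence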
MC4R antag cAMP: blocks human MC4R cAMP signaling; inhibition, % at 6.5 µM; P32245; AID 540295; actives 0.48% (n = 360,000); MC4R-expressing cells, MTII-stimulated cAMP, LANCE TR-FRET;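 active = inhibition above its plate's cutoff, the mean of tested wells on that plate plus 3 SD, cut at about 29% in these data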
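Material – human MC4R-expressing U2OS cells · Repeats – no replicates · Detection – TR-FRET with Eu-cAMP and labeled anti-cAMP, 671 nm · Times – compound 30 min, challenge 1 h, detection 1 h · Compound – single nominal compound dose of 6.5 µM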
cAMP nonselect: counter-screen for MC4R antagonists: nonselective cAMP signaling inhibitors | shares compounds with MC4R antag cAMP | parental U2OS, forskolin cAMP, LANCE TR-FRET | inhibition, % at 6.5 µM | actives 26% (n = 1,600);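 active = mean inhibition over triplicates above the low-control well mean plus 3 SD, set per campaign, cut at about 13% in these data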;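 also: signal is single emission at 671 nm which falls as cellular cAMP rises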
MC4R cAMP antag: human MC4R cAMP antagonism confirmation; actives 27% (n = 1,600); MC4R-expressing cells, MTII-stimulated cAMP, TR-FRET; shares compounds with MC4R antag cAMP; inhibition, % at 6.5 µM; AID 602195; in the data active = inhibition above about 29%
Large screens that a line does not name were inactive (follow-up assays come after a bar, where shown).

COc1ccccc1CNC(=O)[C@@H]1CCCN1S(=O)(=O)c1ccccc1F	none
CCOc1ccc(CCNC(=O)COc2cccc(-n3cnnn3)c2)cc1OCC	none
COc1ccc(CNC(=O)c2nc(S(=O)(=O)Cc3ccccc3)ncc2Cl)cc1	none
S=c1[nH]nc(-c2cccc(Br)c2)o1	MC4R antag cAMP 46 | cAMP nonselect 16 | MC4R cAMP antag inactive
COc1ccc(S(=O)(=O)NCC2(N3CCOCC3)CCCCC2)cc1OC	none
Cc1noc(C)c1CN1C(=O)c2cccc([N+](=O)[O-])c2C1=O	MC4R antag cAMP 30 | cAMP nonselect inactive | MC4R cAMP antag inactive
O=C(O)c1cc(-c2ccc3c(c2)OCO3)nc2ccc(Br)cc12	MC4R antag cAMP 37 | cAMP nonselect inactive | MC4R cAMP antag 30
O=C(c1nc2ccccn2c1CNCCCn1nnc2ccccc21)N1CCOCC1	none
COc1ccc(NC(=S)N2CCN(C(c3ccccc3)c3ccccc3)CC2)cc1OC	MC4R antag cAMP 29 | cAMP nonselect inactive | MC4R cAMP antag inactive
COCC(C)NC(=O)c1cc(OC)cc(OC)c1 (stereo unspecified)	MC4R antag cAMP 36.4 | cAMP nonselect inactive | MC4R cAMP antag inactive
Nc1ccc(S(=O)(=O)NCC(=O)OCCOc2ccccc2)cc1[N+](=O)[O-]	MC4R antag cAMP 32.6 | cAMP nonselect 26.9 | MC4R cAMP antag inactive
CC1Sc2ccc(S(=O)(=O)CCC(=O)NC3CCCC(C)C3C)cc2NC1=O (stereo unspecified)	none
C=C(C)CN(CC)C(=O)CCc1nnc(CCCc2ccccc2)o1	MC4R antag cAMP 31 | cAMP nonselect inactive | MC4R cAMP antag inactive
O=C1N/C(=N/O)S/C1=C/c1cccc([N+](=O)[O-])c1	none
CCCCOc1ccc(/C=C2/Sc3ccccc3C2=O)cc1	none
CCOC(=O)c1cc([N+](=O)[O-])cc([N+](=O)[O-])c1Sc1ncnc2nc[nH]c12	MC4R antag cAMP 58 | cAMP nonselect 47 | MC4R cAMP antag 47
COCOCCn1cc(CN2CCS(=O)(=O)N(Cc3ccc(-c4ccc(OC)nc4)cc3)C(C)C2=O)nn1 (stereo unspecified)	none
CCN(CC)S(=O)(=O)c1ccc(OC)c(NC(=O)Cn2cnc3c2c(=O)n(C)c(=O)n3C)c1	MC4R antag cAMP 33.4 | cAMP nonselect inactive | MC4R cAMP antag inactive
COc1ccc(CN2CCSCC2)c(C)c1C	none
CCOC(=O)CSc1nc2ccc(Nc3nc(N4CCOCC4)nc(N4CCOCC4)n3)cc2s1	MC4R antag cAMP 29.6 | cAMP nonselect inactive | MC4R cAMP antag inactive
O=c1c2ccccc2sn1-c1nccs1	Exocytosis inh 85.3, MC4R antag cAMP 37.5 | cAMP nonselect inactive | MC4R cAMP antag inactive
O=C(Oc1ccccc1/C=C\C(=O)c1cc2ccccc2o1)c1cccc(F)c1	none
CSCCC(NC(=O)c1ccccc1Cl)C(=O)Nc1ccc(C)c(S(=O)(=O)N2CCOCC2)c1 (stereo unspecified)	MC4R antag cAMP 29 | cAMP nonselect inactive | MC4R cAMP antag inactive
Cc1c(Cl)sn(-c2ccc(Cl)cc2)c1=O	Exocytosis inh 92, MC4R antag cAMP 73 | cAMP nonselect inactive | MC4R cAMP antag 70
Cc1cccc(NC(=S)N/N=C/c2cccc([N+](=O)[O-])c2)c1	none
CCOC(=O)C1(Cc2cccc(F)c2)CCN(Cc2cnn(CC)c2)CC1	MC4R antag cAMP 29 | cAMP nonselect inactive | MC4R cAMP antag inactive
CCOc1cccc2sc(N(CCCN(C)C)C(=O)c3ccc(S(=O)(=O)N4CCc5ccccc5C4)cc3)nc12	none
O=C(c1ccc([N+](=O)[O-])cc1)N(Cc1ccc(Cl)cc1)N1C(=O)CCCC1=O	MC4R antag cAMP 32 | cAMP nonselect 17 | MC4R cAMP antag 32
Nc1nc(Sc2ccc(C(F)(F)F)cn2)n[nH]1	MC4R antag cAMP 30 | cAMP nonselect inactive | MC4R cAMP antag inactive
COc1ccc(N2CCN(C(=O)CCNC(=O)Cn3ccc4ccccc4c3=O)CC2)cc1	none
Cc1cccc(NC(=O)NCC2CC2)c1	MC4R antag cAMP 30 | cAMP nonselect inactive | MC4R cAMP antag inactive
CC(=O)c1ccc(N2C(=O)CC(N3CCN(S(=O)(=O)c4ccc(C)c(C)c4)CC3)C2=O)cc1 (stereo unspecified)	none
Cc1ccccc1OCCC(=O)OCC(=O)Nc1cc(S(=O)(=O)N2CCOCC2)ccc1Cl	MC4R antag cAMP 34.7 | cAMP nonselect inactive | MC4R cAMP antag inactive
COc1ccc(Cl)cc1-c1nc(SCC(=O)NCCN2C(=O)CSC2=O)n[nH]1	none
CN1/C(=C\C=N\O)C(C)(C)c2ccccc21	none
CSCCC(NC(=O)c1ccc([N+](=O)[O-])cc1Cl)C(=O)OC1CCCCC1=O (stereo unspecified)	MC4R antag cAMP 31 | cAMP nonselect 14 | MC4R cAMP antag 39
Cc1csc(NC(=O)c2ccc(Cl)nc2)n1	MC4R antag cAMP 29.0 | cAMP nonselect inactive | MC4R cAMP antag inactive
CC1(c2ccccc2)NC(=O)N(CC(=O)Nc2cccc(C#N)c2)C1=O (stereo unspecified)	none
O=C(CN1C(=O)C2CC=CCC2C1=O)NCc1cccs1 (stereo unspecified)	MC4R antag cAMP 31.4 | cAMP nonselect inactive | MC4R cAMP antag inactive
COC(=O)c1ccc(N2CCS(=O)(=O)CC2)cc1	none
COc1ccc2c(c1OC)C(=O)N(c1ccc(C)c(C)c1)C2=O	none
CCCCNc1c(-c2ccc(OC)c(SC3CCCCC3)c2)nc2cnccn12	MC4R antag cAMP 31.9 | cAMP nonselect inactive | MC4R cAMP antag inactive
Cc1cccc(CN2CCC(n3nccc3NC(=O)CCCc3ccccc3)CC2)n1	none
CC(Sc1nnc(NC2CCCCC2)s1)C(=O)Nc1ccc2c(c1)C(=O)c1ccccc1C2=O (stereo unspecified)	MC4R antag cAMP 30.1 | cAMP nonselect inactive | MC4R cAMP antag inactive
Cc1nnc(NC(=O)CSc2nc3ccccc3o2)s1	none
Cc1ccc(S(=O)(=O)N(C)C[C@@H]2OCCCC[C@@H](C)Oc3ccc(NS(=O)(=O)c4c(C)noc4C)cc3C(=O)N([C@H](C)CO)C[C@@H]2C)cc1	MC4R antag cAMP 34 | cAMP nonselect inactive | MC4R cAMP antag inactive
